Data published in ChEMBL document CHEMBL5724801, “EUbOPEN Chemogenomics Library - Multiplex” (2024).
“And” between values parts separate entries of the source, which are not always exact repeats. Identical values can stand only once.

Columns and labels:
HEK-293T = experiment: Multiplex assay against HEK293T; type: toxicity, cell-based; details: human
Method in brief: (§1)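 Cells were classed with CellPathfinder machine-learning gating, first as Hoechst high-intensity objects or normal cells, then (normal cells) as healthy, pyknosed or fragmented nuclei, and finally (pyknosed cells) as mitotic or apoptotic. Staining of live cells at seeding used Hoechst33342, BioTracker Green Microtubule Cytoskeleton Dye, MitoTracker Red and Annexin V Alexa Fluor 680, with imaging on a CQ1 microscope at 37°C and 5% CO2 after compound addition. Tubulin, mitochondrial-mass and membrane-permeability phenotypes are per cents of healthy-nucleus cells.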

Fibroblast = experiment: Multiplex assay against human fibroblast; type: toxicity, cell-based; method in brief: as §1
[1] = 24 h, 1 µM, compound concentration 1 uM
[2] = 24 h, 10 µM, compound concentration 10 uM
[3] = 48 h, 1 µM, compound concentration 1 uM
[4] = 48 h, 10 µM, compound concentration 10 uM
[5] = 12 h, 1 µM, compound concentration 1 uM
[6] = 12 h, 10 µM, compound concentration 10 uM

In the case of `Cc1noc(C)c1-c1cnc2c(-c3ccc(C(=O)O)cc3)cn([C@@H](C)c3ccccn3)c2c1` [PLX-51107], the “Population Tubulin-Different-Phenotype (%)” value (HEK-293T; [1]) is reported as 0.7% and 3.96%, the “Population Apoptotic (%)” value (HEK-293T; [2]) is reported as 10.67% and 13.49% and the “Population Healthy Nuclei (%)” value (HEK-293T; [2]) is reported as 62.01% and 40.13%. The “Population Hoechst High Intensity Objects (%)” value (HEK-293T; [2]) was 0%, the “Population Membrane Permeable-Phenotype (%)” value (HEK-293T; [2]) was 0% and 0.81% and the “Population Mitochondria Different-Phenotype (%)” value (HEK-293T; [2]) was 8.3% and 4.84%. The “Population Mitotic Cells (%)” value (HEK-293T; [2]) was 89.33% and 86.51%, the “Population Normal (%)” value (HEK-293T; [2]) was 100% and the “Population Pyknosed Nuclei (%)” value (HEK-293T; [2]) was 36.76% and 40.78%. The “Population Tubulin-Different-Phenotype (%)” value (HEK-293T; [2]) was 0% and 5.65%, the “Total Cell Count” value (HEK-293T; [2]) was 408 and 309 and the “Population Fragmented Nuclei (%)” value (HEK-293T; [3]) was 6.3% and 3.02%. For the same compound, the “Population Healthy Nuclei (%)” value (HEK-293T; [3]) was 84.08% and 65.66%, the “Population Hoechst High Intensity Objects (%)” value (HEK-293T; [3]) was 0.14% and 0% and the “Population Membrane Permeable-Phenotype (%)” value (HEK-293T; [3]) was 0.33% and 1.15%. For the same compound, the “Population Mitochondria Different-Phenotype (%)” value (HEK-293T; [3]) was 5.35% and 6.9%, the “Population Mitotic Cells (%)” value (HEK-293T; [3]) was 94.96% and 79.52% and the “Population Normal (%)” value (HEK-293T; [3]) was 99.86% and 100%. The “Population Tubulin-Different-Phenotype (%)” value (HEK-293T; [3]) was 0.33% and 2.87%, the “Population Healthy Nuclei (%)” value (HEK-293T; [4]) was 78.62% and 47.53% and the “Population Hoechst High Intensity Objects (%)” value (HEK-293T; [4]) was 0%. The “Population Membrane Permeable-Phenotype (%)” value (HEK-293T; [4]) was 0.21% and 0.65%, the “Population Mitochondria Different-Phenotype (%)” value (HEK-293T; [4]) was 10.49% and 12.34% and the “Population Mitotic Cells (%)” value (HEK-293T; [4]) was 95.33% and 80.87%. For the same compound, the “Population Normal (%)” value (HEK-293T; [4]) was 100%, the “Population Pyknosed Nuclei (%)” value (HEK-293T; [4]) was 18.01% and 35.49% and the “Population Tubulin-Different-Phenotype (%)” value (HEK-293T; [4]) was 0.43% and 6.49%. The “Total Cell Count” value (HEK-293T; [4]) was 594 and 324, the “Population Apoptotic (%)” value (Fibroblast; [5]) was 4.44% and 12.9% and the “Population Fragmented Nuclei (%)” value (Fibroblast; [5]) was 10.26% and 3.93%. For the same compound, the “Population Healthy Nuclei (%)” value (Fibroblast; [5]) was 66.67% and 82.53%, the “Population Hoechst High Intensity Objects (%)” value (Fibroblast; [5]) was 0% and the “Population Membrane Permeable-Phenotype (%)” value (Fibroblast; [5]) was 4.62% and 1.06%. For the same compound, the “Population Mitochondria Different-Phenotype (%)” value (Fibroblast; [5]) was 10% and 6.88%, the “Population Mitotic Cells (%)” value (Fibroblast; [5]) was 95.56% and 87.1% and the “Population Normal (%)” value (Fibroblast; [5]) was 100%. The “Population Pyknosed Nuclei (%)” value (Fibroblast; [5]) was 23.08% and 13.54%, the “Population Tubulin-Different-Phenotype (%)” value (Fibroblast; [5]) was 11.54% and 14.81% and the “Total Cell Count” value (Fibroblast; [5]) was 195 and 229. For the same compound, the “Population Apoptotic (%)” value (Fibroblast; [6]) was 16.13% and 16.67%, the “Population Fragmented Nuclei (%)” value (Fibroblast; [6]) was 6.25% and 5.33% and the “Population Healthy Nuclei (%)” value (Fibroblast; [6]) was 78.85% and 82.38%. The “Population Hoechst High Intensity Objects (%)” value (Fibroblast; [6]) was 0%, the “Population Membrane Permeable-Phenotype (%)” value (Fibroblast; [6]) was 4.27% and 2.99% and the “Population Mitochondria Different-Phenotype (%)” value (Fibroblast; [6]) was 12.8% and 10.95%. The “Population Mitotic Cells (%)” value (Fibroblast; [6]) was 83.87% and 83.33%, the “Population Normal (%)” value (Fibroblast; [6]) was 100% and the “Population Pyknosed Nuclei (%)” value (Fibroblast; [6]) was 14.9% and 12.3%. The “Population Tubulin-Different-Phenotype (%)” value (Fibroblast; [6]) was 14.63% and 21.89%, the “Total Cell Count” value (Fibroblast; [6]) was 208 and 244 and the “Population Fragmented Nuclei (%)” value (Fibroblast; [1]) was 8.57% and 3.9%. The “Population Healthy Nuclei (%)” value (Fibroblast; [1]) was 78.1% and 88.31%, the “Population Hoechst High Intensity Objects (%)” value (Fibroblast; [1]) was 0% and the “Population Membrane Permeable-Phenotype (%)” value (Fibroblast; [1]) was 2.44% and 0.98%. The “Population Mitochondria Different-Phenotype (%)” value (Fibroblast; [1]) was 4.88% and 3.43%, the “Population Mitotic Cells (%)” value (Fibroblast; [1]) was 82.14% and 94.44% and the “Population Normal (%)” value (Fibroblast; [1]) was 100%. For the same compound, the “Population Pyknosed Nuclei (%)” value (Fibroblast; [1]) was 13.33% and 7.79%, the “Population Tubulin-Different-Phenotype (%)” value (Fibroblast; [1]) was 7.32% and 10.29% and the “Total Cell Count” value (Fibroblast; [1]) was 210 and 231. The “Population Apoptotic (%)” value (Fibroblast; [2]) was 20% and 14.81%, the “Population Fragmented Nuclei (%)” value (Fibroblast; [2]) was 7.04% and 7.47% and the “Population Healthy Nuclei (%)” value (Fibroblast; [2]) was 85.43% and 81.33%. For the same compound, the “Population Hoechst High Intensity Objects (%)” value (Fibroblast; [2]) was 0%, the “Population Membrane Permeable-Phenotype (%)” value (Fibroblast; [2]) was 3.53% and 2.04% and the “Population Mitochondria Different-Phenotype (%)” value (Fibroblast; [2]) was 11.18% and 6.63%. For the same compound, the “Population Mitotic Cells (%)” value (Fibroblast; [2]) was 80% and 85.19%, the “Population Normal (%)” value (Fibroblast; [2]) was 100% and the “Population Pyknosed Nuclei (%)” value (Fibroblast; [2]) was 7.54% and 11.2%. The “Population Tubulin-Different-Phenotype (%)” value (Fibroblast; [2]) was 12.94% and 15.31%, the “Total Cell Count” value (Fibroblast; [2]) was 199 and 241 and the “Population Apoptotic (%)” value (Fibroblast; [3]) was 30%. The “Population Fragmented Nuclei (%)” value (Fibroblast; [3]) was 11.06% and 8.8%, the “Population Healthy Nuclei (%)” value (Fibroblast; [3]) was 84.13% and 87.2% and the “Population Hoechst High Intensity Objects (%)” value (Fibroblast; [3]) was 0%. For the same compound, the “Population Membrane Permeable-Phenotype (%)” value (Fibroblast; [3]) was 0.57% and 3.67%, the “Population Mitotic Cells (%)” value (Fibroblast; [3]) was 70% and the “Population Normal (%)” value (Fibroblast; [3]) was 100%. For the same compound, the “Population Pyknosed Nuclei (%)” value (Fibroblast; [3]) was 4.81% and 4%, the “Population Tubulin-Different-Phenotype (%)” value (Fibroblast; [3]) was 4.57% and 11.93% and the “Total Cell Count” value (Fibroblast; [3]) was 208 and 250. For the same compound, the “Population Apoptotic (%)” value (Fibroblast; [4]) was 28.57% and 50%, the “Population Fragmented Nuclei (%)” value (Fibroblast; [4]) was 7% and 9.25% and the “Population Healthy Nuclei (%)” value (Fibroblast; [4]) was 86% and 83.7%. The “Population Hoechst High Intensity Objects (%)” value (Fibroblast; [4]) was 0%, the “Population Membrane Permeable-Phenotype (%)” value (Fibroblast; [4]) was 3.49% and 1.05% and the “Population Mitotic Cells (%)” value (Fibroblast; [4]) was 71.43% and 50%. For the same compound, the “Population Normal (%)” value (Fibroblast; [4]) was 100%, the “Population Pyknosed Nuclei (%)” value (Fibroblast; [4]) was 7% and 7.05% and the “Population Tubulin-Different-Phenotype (%)” value (Fibroblast; [4]) was 10.47% and 9.47%. The “Total Cell Count” value (Fibroblast; [4]) was 200 and 227.
